SMILES strings stand for the structures.

The values that follow come from ChEMBL document CHEMBL1268860, “Revision of the Structures of 1,5-Dihydroxy-3,8-epoxyvalechlorine, Volvaltrate B, and Valeriotetrate C from Valeriana jatamansi and V. officinalis” (J Nat Prod, 2010).

Format in all cases: functional, cell-based
The test system of one test is A549. Nature of the test: Cytotoxicity against human A549 cells after 24 hrs by MTT assay. Conditions: A549, 24 h. In outline:
(§1)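 Cell lines from ATCC, seeded at 3000 cells per well and left 24 h before exposure to a range of compound concentrations. After 24 h of exposure, MTT was added and the plates were incubated another 24 h. Viability was read as absorbance at 570 nm, and IC50 values were calculated from these readings. Paclitaxel served as the positive control.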

Another test relates to Bel-7402. Nature of the test: Cytotoxicity against human Bel7402 cells after 24 hrs by MTT assay. Conditions: Bel-7402, 24 h. The essentials:
as §1

A short description of test [1]: Cytotoxicity against human PC3M cells after 24 hrs by MTT assay. Conditions: PC-3M. In outline:
as §1
For orientation: Formazan colour is commonly taken as a measure of viable cells.

The test system of another test is HCT-8. Nature of the test: Cytotoxicity against human HCT8 cells after 24 hrs by MTT assay. Conditions: HCT-8, 24 h. The essentials: as §1

As a reminder, the IC50 is the concentration needed to halve the response being measured. For the compound `C=C1[C@H]2O[C@@H](O)[C@@H]3[C@](CCl)(O2)[C@@H](OC(C)=O)C[C@]13O`, the IC50 (with A549; in the test on Bel-7402; in test [1]; with HCT-8) was more than 10 µM each time.

On to `C=C1[C@H]2O[C@@H](OCC)[C@@H]3[C@](CCl)(O2)[C@@H](OC(C)=O)C[C@]13O`, for which the IC50 (in the test with A549; in the test with Bel-7402; in test [1]; in the test on HCT-8) was more than 10 µM throughout.

For the compound `C=C1[C@H]2O[C@H](OCC)[C@@H]3[C@](CCl)(O2)[C@@H](OC(C)=O)C[C@]13O`, the half-maximal inhibitory concentration (IC50) (in the test with A549; in the test on Bel-7402; in test [1]; in the test with HCT-8) was more than 10 µM each time.

As for `C=C1[C@H]2O[C@@H](OC)[C@@H]3[C@](CCl)(O2)[C@@H](OC(C)=O)C[C@]13O`, the IC50 (in the test on A549; in the test on Bel-7402; in test [1]; in the test on HCT-8) was more than 10 µM throughout.

On to `C=C1[C@H]2O[C@H](OC)[C@@H]3[C@](CCl)(O2)[C@@H](OC(C)=O)C[C@]13O`, for which the IC50 (in the test with A549; in the test on Bel-7402; in test [1]; in the test with HCT-8) was more than 10 µM each time.

In the case of `CC(=O)O[C@H]1C[C@]2(O)C(COC(=O)[C@H](OC(=O)CC(C)C)C(C)C)=CO[C@@H](OC(=O)CC(C)C)[C@@H]2[C@@]1(O)CCl` [VOLVALTRATE B], the IC50 with A549 came to 8.5 µM; with Bel-7402 it was 6.1 µM; in test [1], 2 µM; in the test with HCT-8, 3.2 µM.
